Data reported in ChEMBL document CHEMBL3774342, “Indole Based Weapons to Fight Antibiotic Resistance: A Structure-Activity Relationship Study” (J Med Chem, 2016).
≈ marks a conversion by molar mass, not a printed value. Calls of active or inactive are those of the source. The rule behind the calls is not given here.

How the values were obtained:
[1] = target: T1, Quinolone resistance protein NorA (Staphylococcus aureus) (UniProt P0A0J7); assay: Inhibition of NorA efflux pump in Staphylococcus aureus 1199B assessed as reduction in EtBr efflux at 50 uM incubated for 20 mins measured for 5 mins by real-time fluorometric analysis
T1 sequence (whole entry): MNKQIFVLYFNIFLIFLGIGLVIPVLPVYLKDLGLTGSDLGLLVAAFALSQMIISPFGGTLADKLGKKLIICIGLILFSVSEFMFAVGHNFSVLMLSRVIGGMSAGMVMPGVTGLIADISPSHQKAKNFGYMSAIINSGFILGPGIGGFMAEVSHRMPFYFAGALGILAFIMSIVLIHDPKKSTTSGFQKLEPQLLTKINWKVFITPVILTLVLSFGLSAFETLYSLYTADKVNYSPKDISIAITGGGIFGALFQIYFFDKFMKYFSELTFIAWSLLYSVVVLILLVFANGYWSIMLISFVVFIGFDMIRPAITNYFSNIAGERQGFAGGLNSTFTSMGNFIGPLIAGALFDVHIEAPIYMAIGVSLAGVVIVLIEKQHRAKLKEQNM
Outline: (§1)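 SA-1199B (norA-overexpressing) grown overnight in cation-supplemented Mueller-Hinton broth, diluted 25-fold and grown at 35 °C to OD600 0.7–0.8. Loaded with EtBr 25 µM plus CCCP 100 µM (final), then resuspended in fresh broth. Fluorescence read at ex 485/em 645 nm for 5 min, ± compound. Efflux inhibition in % relative to untreated cells; screened at 50 µM. IC50 from concentration series; triplicate, two technical replicates each.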

Staphylococcus aureus [2] = assay: Antimicrobial activity against Staphylococcus aureus 1199B by microdilution method; assay type: functional
Outline: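 MIC by broth microdilution following CLSI guidelines against S. aureus SA-1199B, a strain that overexpresses norA. Run on compounds giving at least 80% EtBr efflux inhibition and on selected weaker ones.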

Liver microsome [3] = assay: Drug metabolism in human liver microsomes assessed as ethyl 2-methyl-5-(2-(piperazin-1-yl)ethoxy)-1H-indole-3-carboxylate formation at 10 uM preincubated for 5 mins followed by NADPH addition measured after 30 mins by HPLC-MS/MS analysis; assay type: ADME; details: 0.5 h
Outline: (§2)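 Human liver microsomes at 0.5 mg protein/ml in 100 mM potassium phosphate pH 7.4. Substrate at 10 µM final, pre-incubated 5 min at 37 °C with shaking, then started with 1 mM NADPH. Quenched at 0 and 30 min with cold acetonitrile containing labetalol internal standard. Spun 12000 g, 5 min, 4 °C; supernatant analysed by UHPLC C18 HPLC-MS/MS.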

Liver microsome [4] = assay: Drug metabolism in human liver microsomes assessed as 1-benzyl-2-methyl-5-(2-(piperazin-1-yl)ethoxy)-1H-indole-3-carboxylic acid formation at 10 uM preincubated for 5 mins followed by NADPH addition measured after 30 mins by HPLC-MS/MS analysis; assay type: ADME; details: 0.5 h; outline: as §2
[5] = Metabolic stability in human liver microsomes assessed as compound remaining after at 10 uM preincubated for 5 mins followed by NADPH addition measured after 30 mins by HPLC-MS/MS analysis; assay type: ADME; details: read-out: Stability; outline: as §2
Staphylococcus aureus [6] = assay: Inhibition of NorA efflux pump A116E GrlA mutant in Staphylococcus aureus 1199B assessed as potentiation of ciprofloxacin-mediated antibacterial activity at 3.13 ug/ml relative to control
[7] = target: T1, Quinolone resistance protein NorA (Staphylococcus aureus); assay: Inhibition of NorA efflux pump in Staphylococcus aureus 1199 assessed as potentiation of ciprofloxacin-mediated antibacterial activity
[8] = target: T2, Quinolone resistance protein NorA (Staphylococcus aureus, UniProt P0A0J7); assay: Inhibition of NorA efflux pump in Staphylococcus aureus 1199B assessed as reduction in EtBr efflux incubated for 20 mins measured for 5 mins by real-time fluorometric analysis; outline: as §1
T2 sequence (P0A0J7 whole entry): T1 sequence (whole entry)

[9] = Solubility of the compound in D2O solution at 25 degC by 1H NMR analysis; assay type: physicochemical
Outline: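 1H NMR in D2O at 25 °C with TSP internal standard, following a literature procedure.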

Liver microsome [10] = assay: Drug metabolism in human liver microsomes assessed as ethyl 5-(3-aminopropoxy)-2-methyl-1H-indole-3-carboxylate formation at 10 uM preincubated for 5 mins followed by NADPH addition measured after 30 mins by HPLC-MS/MS analysis; assay type: ADME; details: 0.5 h; outline: as §2
Liver microsome [11] = assay: Drug metabolism in human liver microsomes assessed as 5-(3-aminopropoxy)-1-benzyl-2-methyl-1H-indole-3-carboxylic acid formation at 10 uM preincubated for 5 mins followed by NADPH addition measured after 30 mins by HPLC-MS/MS analysis; assay type: ADME; details: 0.5 h; outline: as §2
Liver microsome [12] = assay: Drug metabolism in human liver microsomes assessed as ethyl 2-methyl-5-(3-(piperazin-1-yl)propoxy)-1H-indole-3-carboxylate formation at 10 uM preincubated for 5 mins followed by NADPH addition measured after 30 mins by HPLC-MS/MS analysis; assay type: ADME; details: 0.5 h; outline: as §2
Liver microsome [13] = assay: Drug metabolism in human liver microsomes assessed as 1-benzyl-2-methyl-5-(3-(piperazin-1-yl)propoxy)-1H-indole-3-carboxylic acid formation at 10 uM preincubated for 5 mins followed by NADPH addition measured after 30 mins by HPLC-MS/MS analysis; assay type: ADME; details: 0.5 h; outline: as §2
Liver microsome [14] = assay: Drug metabolism in human liver microsomes assessed as ethyl 2-Methyl-5-(3-(piperidin-1-yl)propoxy)-1H-indole-3-carboxylate formation at 10 uM preincubated for 5 mins followed by NADPH addition measured after 30 mins by HPLC-MS/MS analysis; assay type: ADME; details: 0.5 h; outline: as §2
Liver microsome [15] = assay: Drug metabolism in human liver microsomes assessed as ethyl 1-(2-hydroxybenzyl)-2-methyl-5-(3-(piperidin-1-yl)propoxy)-1H-indole-3-carboxylate formation at 10 uM preincubated for 5 mins followed by NADPH addition measured after 30 mins by HPLC-MS/MS analysis; assay type: ADME; details: 0.5 h; outline: as §2
Liver microsome [16] = assay: Drug metabolism in human liver microsomes assessed as N-dealkylated M-68 formation at 10 uM preincubated for 5 mins followed by NADPH addition measured after 30 mins by HPLC-MS/MS analysis; assay type: ADME; details: 0.5 h; outline: as §2
Liver microsome [17] = assay: Drug metabolism in human liver microsomes assessed as N-dealkylated M-90 formation at 10 uM preincubated for 5 mins followed by NADPH addition measured after 30 mins by HPLC-MS/MS analysis; assay type: ADME; details: 0.5 h; outline: as §2
Liver microsome [18] = assay: Drug metabolism in human liver microsomes assessed as 1-Benzyl-2-methyl-5-(3-(piperidin-1-yl)propoxy)-1H-indole-3-carboxylic acid formation at 10 uM preincubated for 5 mins followed by NADPH addition measured after 30 mins by HPLC-MS/MS analysis; assay type: ADME; details: 0.5 h; outline: as §2

| Structure (SMILES) | inhibition [1] [%] | MIC (Staphylococcus aureus [2]) [µg/mL] | Drug metabolism (Liver microsome [3]) | Drug metabolism (Liver microsome [4]) | remaining at 0.5 h, 10 µM [5] [%] | fold change (FC) (Staphylococcus aureus [6]) | inhibition [7] | IC50 [8] [µM] | solubility [9] [µM] | Drug metabolism (Liver microsome [10]) | Drug metabolism (Liver microsome [11]) | Drug metabolism (Liver microsome [12]) | Drug metabolism (Liver microsome [13]) | Drug metabolism (Liver microsome [14]) | Drug metabolism (Liver microsome [15]) | Drug metabolism (Liver microsome [16]) | Drug metabolism (Liver microsome [17]) | Drug metabolism (Liver microsome [18]) |
| --- | --- | --- | --- | --- | --- | --- | --- | --- | --- | --- | --- | --- | --- | --- | --- | --- | --- | --- |
| CCOC(=O)c1c(C)n(Cc2ccccc2)c2ccc(OCCN3CCNCC3)cc12 | 99.2 | > 100 | metabolite_detected | metabolite_detected | 72 | 4 | inactive | 15.5 | 190 (≈ 80.1 µg/mL) | – | – | – | – | – | – | – | – | – |
| CCOC(=O)c1c(C)n(Cc2ccccc2)c2ccc(OCCCN)cc12 | 100 | > 100 | – | – | 87 | 4 | inactive | 12.5 | 17 (≈ 6.23 µg/mL) | metabolite_detected | metabolite_detected | – | – | – | – | – | – | – |
| CCOC(=O)c1c(C)n(Cc2ccccc2)c2ccc(OCCCN3CCNCC3)cc12 | 100 | 100 (≈ 230 µM) | – | – | 82 | 4 | inactive | 12.5 | 20 (≈ 8.71 µg/mL) | – | – | metabolite_detected | metabolite_detected | – | – | – | – | – |
| CCOC(=O)c1c(C)n(Cc2ccccc2OC)c2ccc(OCCCN3CCCCC3)cc12 | 87.9 | > 100 | – | – | 66 | – | – | 5 | 25 (≈ 11.6 µg/mL) | – | – | – | – | metabolite_detected | metabolite_detected | – | – | – |
| CCOC(=O)c1c(C)n(Cc2ccccc2)c2ccc(OCC(F)CN3CCCCC3)cc12 (stereo not drawn) | 96.7 | > 100 | – | – | 52 | – | – | 5.1 | 20 (≈ 9.05 µg/mL) | – | – | – | – | – | – | metabolite_detected | metabolite_detected | – |
| CCOC(=O)c1c(C)n(Cc2ccccc2)c2ccc(OCCCN3CCCCC3)cc12 | 98.5 | > 100 | – | – | 76 | – | – | 6 | 23 (≈ 10 µg/mL) | – | – | – | – | metabolite_detected | – | – | – | metabolite_detected |
